Assay outcomes deposited in PubChem BioAssay by several laboratories.
STAT3 act-1 – IL-6 driven STAT3 reporter potentiators, primary screen, U3A cells, luciferase, luminescence, MLSCN library | IL-6 STAT3-luciferase reporter; 100% = signal with IL-6 EC80 alone | activation (% of control), % at 5.6 µM | AID 871, 2007 | 190,000 compounds, 0.91% hits;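 active = activation above the screen-wide mean of compound activation plus 3 SD, cut at about 130% in these data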;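 also: 0% = background luminescence of wells with medium and substrate only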
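Test system: Human STAT1-deficient U3A cells with stable STAT3-luciferase reporter | Also added: Interleukin-6, 33 ng/mL | Timing: Compound pre-incubation 1 h before IL-6, then 6 h stimulation at 37 °C | Technique: Luciferase reporter luminescence | Read-out: Percent of IL-6-only median luminescence | Benchmarks: IL-6-only wells as 100% reference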
STAT1 inh – STAT1 signaling inhibitors, primary screen, cell-based, HTS, luciferase reporter; NIH 3T3 STAT1-luciferase reporter, IFN-gamma, luminescence; inhibition, % at 5.5 µM; 200,000 compounds, 0.35% hits; AID 920, 2007;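 active = inhibition above a set limit, the mean inhibition across all tested compounds plus 3 SD, cut at about 34% in these data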;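 also: 0% = IFN-gamma with DMSO and 100% = IFN-gamma with 300 µM nifuroxazide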
STAT3 blocker – IL-6 driven STAT3 reporter inhibitors, primary screen, U3A cells, luciferase, luminescence, MLSCN library. 190,000 compounds, 0.89% hits. IL-6 STAT3-luciferase reporter; host cell line lacks STAT1. inhibition, % at 5.5 µM. AID 862, 2007;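 active = inhibition above the mean inhibition across all screened compounds plus 3 SD, cut at about 44% in these data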;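 also: 0% = DMSO only wells and 100% = 100 µM nifuroxazide control wells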
STAT1 act-1 – STAT1 signaling activators, primary screen, cell-based, HTS, luciferase reporter. NIH 3T3 STAT1-luciferase reporter, IFN-gamma, luminescence; 100% = IFN-gamma alone, no compound. AID 932, 2007. 200,000 compounds, 2.6% hits. activation (% of control), % at 5.5 µM;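 active = activation above the screen-wide mean activation plus 3 SD, cut at about 130% in these data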;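 also: raw ratio to IFN-gamma control signal so 100% means no change and 0% no light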
KCC2 mod – KCC2 cotransporter modulators, thallium flux, primary screen, cell-based, HEK293 KCC2, FluoZin-2 fluorescence, MLSMR; Solute carrier family 12 member 5 (Homo sapiens), Q9H2X9; KCC2 cells, thallium flux FluoZin-2 fluorescence; B-score of Tl+ flux slope (higher = more flux/activation; lower = inhibition) at 10 µM; 190,000 compounds, 2.2% hits; AID 1456, 2008;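 active = thallium flux slope and its plate-corrected score both differing from the plate sample mean at a set confidence after two filtering rounds, in either direction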;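 also: slope of fluorescence scaled to starting intensity during 10 to 20 s after thallium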
Target sequence (Q9H2X9 whole entry, looked up): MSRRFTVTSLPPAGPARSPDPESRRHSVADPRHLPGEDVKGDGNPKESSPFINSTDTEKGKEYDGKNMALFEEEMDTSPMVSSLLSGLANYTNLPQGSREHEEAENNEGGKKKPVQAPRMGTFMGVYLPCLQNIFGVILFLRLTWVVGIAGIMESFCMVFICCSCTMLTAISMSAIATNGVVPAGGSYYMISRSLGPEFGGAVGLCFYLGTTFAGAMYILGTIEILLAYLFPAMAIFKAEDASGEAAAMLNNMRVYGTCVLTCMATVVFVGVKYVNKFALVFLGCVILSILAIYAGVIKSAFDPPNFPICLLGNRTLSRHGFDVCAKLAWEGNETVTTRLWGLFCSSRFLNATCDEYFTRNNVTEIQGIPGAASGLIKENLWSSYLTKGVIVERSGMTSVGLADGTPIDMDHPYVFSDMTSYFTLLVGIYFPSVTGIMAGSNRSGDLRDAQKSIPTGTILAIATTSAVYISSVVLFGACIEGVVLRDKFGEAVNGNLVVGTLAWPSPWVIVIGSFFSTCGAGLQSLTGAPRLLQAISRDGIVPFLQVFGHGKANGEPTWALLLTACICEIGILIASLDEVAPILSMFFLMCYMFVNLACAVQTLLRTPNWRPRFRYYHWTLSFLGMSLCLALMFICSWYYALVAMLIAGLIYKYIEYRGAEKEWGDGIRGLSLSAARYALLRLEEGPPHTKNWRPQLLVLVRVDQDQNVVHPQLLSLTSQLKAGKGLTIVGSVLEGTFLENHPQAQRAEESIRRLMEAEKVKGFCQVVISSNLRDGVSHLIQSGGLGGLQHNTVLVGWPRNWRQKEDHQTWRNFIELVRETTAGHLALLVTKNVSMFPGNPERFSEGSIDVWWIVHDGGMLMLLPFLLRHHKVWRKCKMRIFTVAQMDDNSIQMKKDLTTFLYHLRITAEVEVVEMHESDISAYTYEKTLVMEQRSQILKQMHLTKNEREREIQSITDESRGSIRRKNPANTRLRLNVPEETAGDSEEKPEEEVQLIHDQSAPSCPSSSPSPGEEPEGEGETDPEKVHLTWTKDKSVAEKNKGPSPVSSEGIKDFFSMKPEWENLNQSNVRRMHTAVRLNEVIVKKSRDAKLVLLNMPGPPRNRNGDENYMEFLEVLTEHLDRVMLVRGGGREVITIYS
HSV replic up – enhancers of HSV replication in host cells, fold increase, host cell viability; HSV replication augmentation in cells; maximum fold increase; 220,000 compounds, 0.005% hits; AID 1956, 2009; in the data active = maximum fold increase above about 1.5; tested in PC3 cells
STAT3 act-2 – STAT3 reporter potentiators, retest of hits, confirmation, U3A cells, luciferase, luminescence; 1,200 compounds, 64% hits; IL-6 potentiation; U3A cells lack STAT1; 100 means same as IL-6 alone; potentiation (% of control), % at 5.7 µM; AID 1267, 2008; shares compounds with STAT3 act-1;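 active = percent activation of the STAT3 luciferase reporter above a set limit taken from the earlier primary screen, cut at about 130% in these data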;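 also: 0% = background signal of medium plus substrate and 100% = median of IL-6 with DMSO wells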
NFkB act STAT3ct – NF-kB reporter activators in human cells, counter-screen for STAT3 activator project; 1,200 compounds, 11% hits; activation (% of control), % at 5.7 µM; AID 1309, 2008; NF-kappaB reporter activation; shares compounds with STAT3 act-1; in the data active = activation above about 120%;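 also: reporter induced by TNF-alpha stimulation; 100% = median of stimulated DMSO wells and 0% = no signal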
STAT1 act-2 – STAT1 reporter activators, IFN-gamma induced, counter-screen for STAT3 activator project, cell-based, NIH 3T3, luciferase luminescence; 1,200 compounds, 13% hits; shares compounds with STAT3 act-1; activation (% of control), % at 5.7 µM; NIH 3T3 STAT1-luciferase reporter;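 active = activation above the solvent-only control well mean plus 3 SD, set per screening run, cut at about 120% in these data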;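 also: 100% = IFN-gamma with DMSO median signal so 100% means no change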
* hit, by the source's call; i = inactive; . = not tested or not shown. In the library only some 5.5% were active in any assay of this set; here they are far more common.

SMILES	STAT3 act-1	STAT1 inh	STAT3 blocker	STAT1 act-1	KCC2 mod	HSV replic up	STAT3 act-2	NFkB act STAT3ct	STAT1 act-2
c1ccc2c(c1)CCCN2c1nc2ccccc2n2cnnc12	164.4*	-6.5	-64.7	105.9	-0.595	i	162.7*	110.3	108.8
O=C(NC1CCCCC1)Nn1c(-c2ccccc2)nc2ccccc2c1=O	104.9	5.7	-11.2	94.8	-0.0844	i	.	.	.
CCn1c(SCC(=O)Nc2ccc3c(c2)OCO3)nnc1-c1ccccc1O	87.0	-1.6	18.4	103.2	0.6	i	.	.	.
CS(=O)(=O)N(CC(=O)NCCC1=CCCCC1)c1ccc2c(c1)OCO2	88.4	16.4	18.7	85.0	0.508	i	.	.	.
O=c1c2ccccc2nc(/C=C/c2c[nH]c3ccccc23)n1CCO	135.8*	-18.2	-37.7	114.7	-1.19	i	136.4*	117.1	125.7*
O=C(O)C(=O)/C(=C\c1cccc2ccccc12)c1ccc2ccccc2n1	125.6	8.3	-29.2	90.8	.	i	.	.	.
Cc1cccc(C2c3[nH]c4ccccc4c3CCN2Cc2cnn(-c3ccc(F)cc3)c2)n1 (stereo unspecified)	149.6*	-1.6	-49.5	101.4	.	i	152.2*	102.2	95.0
Cc1cc(O)c(C2=Nc3ccccc3SC(c3ccc(Cl)cc3)C2)c(=O)o1 (stereo unspecified)	116.7	-24.2	-23.8	125.4	-0.123	i	.	.	.
Cc1ccc(Nc2nc(-c3c(C)nc4ncccn34)cs2)cc1	92.2	8.5	19.1	92.4	0.0294	i	.	.	.
O=C(O)C1Cc2[nH]cnc2C(c2ccccc2O)N1 (stereo unspecified)	142.9*	6.6	-47.7	94.1	0.655	i	171.7*	102.5	115.2
O=C(COC(=O)c1ccc2ncsc2c1)Nc1ncc(Cl)cc1Cl	101.5	6.3	2.1	94.4	-0.0396	i	.	.	.
Cn1c(=O)c2c(nc(-n3ccnc3)n2Cc2ccc([N+](=O)[O-])cc2)n(C)c1=O	109.0	-6.0	-6.2	105.4	.	i	.	.	.
O=C(O)c1ccc(S(=O)(=O)NC2CCCc3ccccc32)cc1 (stereo unspecified)	96.4	-0.5	12.9	100.5	0.648	i	.	.	.
C(=N\c1nccs1)/c1c[nH]c2ccccc12	167.2*	12.8	-81.2	89.4	0.24	i	131.8	102.8	93.6
O=C(NCc1ccccc1)C1(C(F)(F)F)C/C(=C\CCO)CCCO1 (stereo unspecified)	.	.	.	.	.	i	.	.	.
Cc1ccc(S(=O)(=O)CCc2nnc(NC(=O)COc3cccc(C)c3)s2)cc1	104.4	0.9	6.3	99.2	.	i	.	.	.
O=C(Nc1nc2c(s1)COc1ccccc1-2)c1cccs1	138.8*	-30.2	-42.5	127.4	-1.7	i	107.3	153.8*	135.9*
O=c1oc2ccccc2cc1-c1nc(-c2cccs2)cs1	158.7*	-20.2	-70.1	112.6	-0.0338	i	116.9	116.2	116.1
COc1ccc(/C=N/Nc2ccccn2)cc1O	.	.	.	.	0.0275	i	.	.	.
CSc1nsc(SCC(=O)NC2CCCCC2)n1	137.0*	-0.2	-34.9	100.2	0.0557	i	128.2	110.2	114.5
O=C(/C=C/c1ccc(F)cc1)NC(=S)NC1CCCCC1	.	.	.	.	1.29	i	.	.	.
O=C(CC1CCCCC1)Nc1ncn[nH]1	104.4	2.5	-4.1	97.7	0.899	i	.	.	.
CN(C)C(CN1C(=O)C2CC=CCC2C1=O)c1cn(C)c2ccccc12 (stereo unspecified)	153.1*	11.4	-58.5	89.6	0.103	i	149.2*	103.6	89.7
CCN1C(=O)C(CC(=O)Nc2ccc(F)cc2)N(Cc2ccc3c(c2)OCO3)C1=S (stereo unspecified)	99.9	10.7	4.9	87.5	0.859	i	.	.	.
Cc1cccc(C2c3[nH]c4ccccc4c3CCN2C(=O)c2cn(C)c3ccccc3c2=O)n1 (stereo unspecified)	136.2*	2.2	-34.5	97.8	-0.0699	i	118.3	100.6	92.1
SMILES	STAT3 act-1	STAT1 inh	STAT3 blocker	STAT1 act-1	KCC2 mod	HSV replic up	STAT3 act-2	NFkB act STAT3ct	STAT1 act-2
Cc1cccc(CCNC(=O)C2CCN(S(=O)(=O)c3ccccc3)CC2)c1	97.4	-0.2	5.4	98.4	-0.54	i	.	.	.
Cc1ccc(NC(=O)C2=C(O)CCn3c2nc2ccccc23)cc1	149.2*	-12.1	-47.1	111.1	0.946	i	123.9	101.3	103.8
O=C(Cc1cscn1)c1ccc(O)cc1O	146.4*	-3.3	-49.1	103.0	.	i	99.7	100.1	103.5
Cc1ccc2nc(Cl)c(CN(C(=O)c3cnccn3)C3CCCCC3)cc2c1	102.5	-4.9	-0.3	104.4	.	i	.	.	.
O=[N+]([O-])c1ccc(Cl)c(/C=N/N2CCN(c3ccccc3)CC2)c1	145.1*	0.2	-39.7	99.8	.	i	134.8*	99.9	99.7
CC(=O)Nc1cccc(C(=O)NC(C)c2ccc(S(N)(=O)=O)cc2)c1 (stereo unspecified)	147.8*	-0.5	-50.7	100.5	1.92	i	125.0	106.8	93.4
Oc1ccccc1-c1cc(-c2cccc(F)c2)n[nH]1	145.4*	-10.1	-50.8	109.3	-0.383	i	154.9*	139.7*	110.7
O=c1cnnc(Nc2cccc(F)c2)[nH]1	142.5*	2.4	-51.2	98.4	0	i	148.0*	104.0	93.0
COC(=O)c1[nH]c2ccccc2c1NC(=O)Oc1ccccc1	158.6*	2.9	-57.7	97.3	0.439	i	160.2*	111.2	114.8
CCc1ccc(-n2c(C)cc(/C=N/NC(=O)OC)c2C)cc1	87.8	12.2	12.4	89.1	-0.353	i	.	.	.
Cc1ccc(C(=O)/C=C/C(=O)c2ccc(C)cc2)cc1	108.5	11.0	-7.9	89.1	-0.0514	i	.	.	.
Nc1nc2ccccc2n1/N=C/c1cccnc1	99.9	3.6	3.9	96.7	-0.00234	i	.	.	.
Oc1ccc2ccccc2c1/C=N/c1nc2c(s1)CCCC2	154.0*	-1.6	-64.6	101.5	1.39	i	136.1*	104.0	94.2
O=C(c1ccco1)c1coc2c1cc(O)c1ccccc12	161.2*	-2.0	-65.3	100.5	0.464	i	164.1*	104.4	100.7
